PubChem BioAssay AID493230 (Broad Institute, 2011)
Where “and” joins values, the source holds several entries; their conditions need not be identical. Identical values can stand only once. Calls of active or inactive are those of the source.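 The calls were made as follows: active = VEGF mRNA rise whose fitted curve reaches 40% activation within the highest concentration tested on that sample; inactive = the rest, including effects opposite to expected.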

Assays:
[1] = VEGF mRNA induction by HIF pathway activators, dose response, orthogonal assay for HIF pathway activator project, cell-based, U2OS, RT-PCR, dry powder, set 3 (AID 493230); settings: U2OS VEGF mRNA induction, RT-PCR; at 38 µM (top of the series)
Method in brief: (§1)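 Assay system – human osteosarcoma U2OS cells, endogenous VEGF-A mRNA · Input – 2,000 cells/well · Schedule – 24 h plating, then 24 h compound exposure at 37 °C · Technique – TaqMan RT-PCR, VEGF-A vs beta-actin · Control set – DMSO as negative control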

[2] = tested on: U2OS VEGF mRNA induction, RT-PCR; test: as above
Method in brief: as §1

| Compound | activation [1] | AC40 [2] |
| --- | --- | --- |
| CN1CCN(C(=O)c2cc(-c3ccccc3)on2)CC1 | -2.38% (inactive) | – |
| Cc1ccc(NC(=O)c2cc(-c3ccccc3)on2)cn1 | 4.97% (inactive) | – |
| c1ccc(-c2nnc(-c3ccccn3)nc2Nc2nc3ccccc3s2)cc1 | – | 0.427 µM |
| c1ccc(-c2cnc(Nc3nc(-c4ccccn4)nnc3-c3ccccc3)s2)cc1 | – | 0.433 µM |
| CC(Nc1nc(-c2ccccn2)nnc1-c1ccccc1)c1ccccc1 (configuration not stated) | – | 1.55 µM |
| CC1CN(Cc2ccc(O)c3ncccc23)CC(C)O1 (configuration not stated) | – | 12.5 µM |
| c1ccc(-c2nnc(-c3ccccn3)nc2N2CCC(C3CCCCC3)C2)cc1 (configuration not stated) | – | 0.535 µM |
| COc1ccc(CNc2nc(-c3ccccn3)nnc2-c2ccccc2)cc1 | – | 1.24 µM |
| C=CCNc1nc(-c2ccccn2)nnc1-c1ccccc1 | – | 4.08 µM |
| CC(C)(C)CCNC(=O)c1cc(-c2ccccc2)on1 | – | > 38 µM (inactive) |
| Cc1ccc(CNc2nc(-c3ccccn3)nnc2-c2ccccc2)cc1C | – | 0.83 µM |
| CN1CCN(c2nc(-c3ccccn3)nnc2-c2ccccc2)CC1 | – | 5.84 µM |
| Oc1ccc(CN2CCc3ccccc3C2)c2cccnc12 | – | 3.02 µM and 6.18 µM |
| c1ccc(CNc2nc(-c3ccccn3)nnc2-c2ccccc2)cc1 | – | 1.45 µM |
| c1ccc(-c2nnc(-c3ccccn3)nc2N2CCC(N3CCOCC3)CC2)cc1 | – | 6.33 µM |
| c1ccc(-c2nnc(-c3ccccn3)nc2N2CCC(c3ccccc3)C2)cc1 (configuration not stated) | – | 1.05 µM |
| O=C(c1cc(-c2ccccc2)on1)N1CCC(N2CCCC2)CC1 | 5.5% (inactive) | – |
| O=C(NCc1ccccc1)c1cc(-c2ccccc2)on1 | -3.24% (inactive) | – |
| O=C(NCCCn1ccnc1)c1cc(-c2ccccc2)on1 | – | 17.2 µM |
| c1ccc(-c2nnc(-c3ccccn3)nc2NCc2ccccn2)cc1 | – | 4.1 µM |
| O=C(NCCCN1CCOCC1)c1cc(-c2ccccc2)on1 | – | 28 µM |
| O=C(NCCN1CCCCC1)c1cc(-c2ccccc2)on1 | 2.31% (inactive) | – |

| Compound | activation [1] | AC40 [2] |
| --- | --- | --- |
| C[C@@H](Nc1nc(-c2ccccn2)nnc1-c1ccccc1)c1ccccc1 | – | 1.45 µM |
| Oc1ccc(CN2CCC3CCCCC3C2)c2cccnc12 (configuration not stated) | – | 1.58 µM |
| Cc1ccccc1CNc1nc(-c2ccccn2)nnc1-c1ccccc1 | – | 0.853 µM |
| O=C(c1cc(-c2ccccc2)on1)N1CCC(CO)CC1 | 2.91% (inactive) | – |
| Cc1cccc(Nc2nc(-c3ccccn3)nnc2-c2ccccc2)n1 | – | 2.98 µM |
| c1ccc(-c2ccc(CNc3nc(-c4ccccn4)nnc3-c3ccccc3)cc2)cc1 | – | 0.276 µM |
| O=C(Nc1ncc(-c2ccccc2)o1)c1cc(-c2ccccc2)on1 | 6.52% (inactive) | – |
| C[C@H](Nc1nc(-c2ccccn2)nnc1-c1ccccc1)C1CCCCC1 | – | 1.06 µM |
| Cn1c(NC(=O)c2cc(-c3ccccc3)on2)nc2ccccc21 | -8.77% (inactive) | – |
| C[C@@H](Nc1nc(-c2ccccn2)nnc1-c1ccccc1)C1CCCCC1 | – | 0.545 µM |
| c1ccc(-c2nnc(-c3ccccn3)nc2NCC2CCOCC2)cc1 | – | 6.69 µM |
| Clc1cccc(CNc2nc(-c3ccccn3)nnc2-c2ccccc2)c1 | – | 0.953 µM |
| c1ccc(-c2nnc(-c3ccccn3)nc2Nc2cnc3ccccc3n2)cc1 | – | 1.48 µM |
| c1ccc(-c2nnc(-c3ccccn3)nc2N2CCN(c3ccncc3)CC2)cc1 | – | 2.91 µM |
| OCC1CCN(Cc2ccc(O)c3ncccc23)CC1 | – | 2.6 µM |
| Cc1cccc(CNC(=O)c2cc(-c3ccccc3)on2)c1 | 9.8% (inactive) | – |
| O=C(NCC1CCCCC1)c1cc(-c2ccccc2)on1 | 5.37% (inactive) | – |
| O=C(Nc1nc(-c2ccccc2)cs1)c1cc(-c2ccccc2)on1 | 12.2% (inactive) | – |
| O=C(Nc1cn2ccccc2n1)c1cc(-c2ccccc2)on1 | – | 5.31 µM |
| Cc1ccc(CNc2nc(-c3ccccn3)nnc2-c2ccccc2)cc1 | – | 1.01 µM |
| c1ccc(-c2nnc(Nc3nc(-c4ccccn4)nnc3-c3ccccc3)s2)cc1 | – | 1.08 µM |
| COc1ccccc1N1CCN(Cc2ccc(O)c3ncccc23)CC1 | – | 0.384 µM |

| Compound | activation [1] | AC40 [2] |
| --- | --- | --- |
| O=C(NCCN1CCOCC1)c1cc(-c2ccccc2)on1 | – | 29.1 µM |
| c1ccc(-c2nnc(-c3ccccn3)nc2NCCCN2CCOCC2)cc1 | – | 6.44 µM |
| c1ccc(-c2nnc(-c3ccccn3)nc2NCC2CC2)cc1 | – | 2.29 µM |
| O=C(Nc1cnc2ccccc2c1)c1cc(-c2ccccc2)on1 | 4.77% (inactive) | – |
| c1ccc(-c2cccc(CNc3nc(-c4ccccn4)nnc3-c3ccccc3)c2)cc1 | – | 0.529 µM |
| c1ccc(-c2nnc(-c3ccccn3)nc2NCCc2ccccn2)cc1 | – | 6.47 µM |
| CC(C)(C)OC(=O)N1CCN(Cc2ccc(O)c3ncccc23)CC1 | – | 9.12 µM |
| CN(C)c1nc(-c2ccccn2)nnc1-c1ccccc1 | – | 6.76 µM |
| O=C(NCC1CC1)c1cc(-c2ccccc2)on1 | – | 24.9 µM |
| O=C(Nc1nnc(-c2ccccc2)s1)c1cc(-c2ccccc2)on1 | 2.88% (inactive) | – |
| Oc1ccc(CNC2CCc3ccccc32)c2cccnc12 (configuration not stated) | – | 27.1 µM |
| O=C(NC1CCc2ccccc2C1)c1cc(-c2ccccc2)on1 (configuration not stated) | – | > 38 µM (inactive) |
| OCC1CCN(c2nc(-c3ccccn3)nnc2-c2ccccc2)CC1 | – | 10.9 µM |
| O=C(Nc1ccc2ccccc2n1)c1cc(-c2ccccc2)on1 | 6.04% (inactive) | – |
| N#CC1(c2ccccc2)CCN(Cc2ccc(O)c3ncccc23)CC1 | – | 31.9 µM |
| c1ccc(-c2csc(Nc3nc(-c4ccccn4)nnc3-c3ccccc3)n2)cc1 | – | 0.495 µM |
| Oc1ccc(CN2CCC(Cc3ccccc3)CC2)c2cccnc12 | – | 6.73 µM |
| CC(C)(C)CCNc1nc(-c2ccccn2)nnc1-c1ccccc1 | – | 0.782 µM and 0.753 µM |
| c1ccc(-c2nnc(-c3ccccn3)nc2NCc2cccnc2)cc1 | – | 3.44 µM |
| Cn1c(-c2ccccc2)cnc1NC(=O)c1cc(-c2ccccc2)on1 | – | 24.6 µM |
| c1ccc(-c2nnc(-c3ccccn3)nc2NCC2CCCCC2)cc1 | – | 1.4 µM |
| O=C(NC1Cc2ccccc2C1)c1cc(-c2ccccc2)on1 | -6% (inactive) | – |

| Compound | activation [1] | AC40 [2] |
| --- | --- | --- |
| O=C(c1cc(-c2ccccc2)on1)N1CCN(c2ccncc2)CC1 | – | 35.8 µM |
| c1ccc(-c2nnc(-c3ccccn3)nc2NCCN2CCOCC2)cc1 | – | 7.65 µM |
| Cn1c(-c2ccccc2)cnc1Nc1nc(-c2ccccn2)nnc1-c1ccccc1 | – | 4.51 µM |
| CN(C)CCNC(=O)c1cc(-c2ccccc2)on1 | -3.96% (inactive) | – |
| Cc1cccc(NC(=O)c2cc(-c3ccccc3)on2)n1 | – | > 38 µM (inactive) |
| Cc1ccc(CNC(=O)c2cc(-c3ccccc3)on2)cc1 | -2.87% (inactive) | – |
| Oc1ccc(CNC2Cc3ccccc3C2)c2cccnc12 | – | 12.9 µM |
| c1ccc(CCNc2nc(-c3ccccn3)nnc2-c2ccccc2)cc1 | – | 5.17 µM |
| O=C(Nc1ncc2ccccc2n1)c1cc(-c2ccccc2)on1 | – | 29.4 µM |
| CCCCNC(=O)c1cc(-c2ccccc2)on1 | – | 25 µM |
| COc1cccc(CNc2nc(-c3ccccn3)nnc2-c2ccccc2)c1 | – | 1.21 µM |
| O=C(NCCCO)c1cc(-c2ccccc2)on1 | – | 15.7 µM |
| O=C(c1cc(-c2ccccc2)on1)N1CCC(N2CCOCC2)CC1 | 12.2% (inactive) | – |
| Cc1ccc(Nc2nc(-c3ccccn3)nnc2-c2ccccc2)cn1 | – | 4.94 µM |
| OCCCNc1nc(-c2ccccn2)nnc1-c1ccccc1 | – | 8.68 µM |
| CC(C)(C)c1ccc(CNc2nc(-c3ccccn3)nnc2-c2ccccc2)cc1 | – | 0.401 µM |
| O=C(Nc1nc2ccccc2s1)c1cc(-c2ccccc2)on1 | – | > 38 µM (inactive) |
| O=C(NCCCCO)c1cc(-c2ccccc2)on1 | – | 9.04 µM |
| Cc1cccc(CNc2nc(-c3ccccn3)nnc2-c2ccccc2)c1 | – | 1.48 µM |
| Cc1ccccc1CNC(=O)c1cc(-c2ccccc2)on1 | – | > 38 µM (inactive) |
| O=C(c1cc(-c2ccccc2)on1)N1CCc2cccnc21 | -0.596% (inactive) | – |
